Measurements: PubChem BioAssay
Records with an inconclusive call do not appear.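 Rule for the calls, unless noted: active = inhibition over a set limit, the all-compound mean plus 3 SD, in both replicate runs; inconclusive = over that limit in just one replicate run; inactive = at or under that limit in both runs.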

How the values were obtained:
[1] = OD615 S. cerevisiae growth inhibition, permissive medium, pilot counter-assay, permissive growth control for S. cerevisiae lifespan shortening project (AID 705;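 active = growth inhibition above 25% in both replicates, a cutoff set 3 SD above the mean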); conditions: OD615, 24 h, at 10 µM, hits give high values
Method in brief: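 System – S. cerevisiae with engineered DeaD lifespan system · Buffer or medium – SC raffinose/galactose permissive medium · Schedule – cells pre-grown 4 h, then 24 h compound exposure, 30 °C humidified · Technique – culture turbidity as optical density at 615 nm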

[2] = Restrictive medium S. cerevisiae growth inhibition, OD615, pilot screen of yeast lifespan reduction project, restrictive growth control (AID 706;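 active = growth inhibition above a set limit, 3 SD over mean compound inhibition, in both replicates, cut at about 43% in these data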;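 note: modified DeaD lifespan yeast strain shifted to restrictive glucose medium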); conditions: OD615, 48 h, at 10 µM, hits give high values
Method in brief: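 Material: engineered S. cerevisiae DeaD strain / Medium: glucose-based CSMM-D restrictive medium / Compound: single dose of 10 µM compound final, 0.25% DMSO / Timing: 4 h pre-incubation, 48 h exposure at 30 °C / Technique: OD615 absorbance reading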

[3] = viability gain of MRP-1-high H69AR cells under doxorubicin, pilot screen, MRP-1 activator project, CellTiter-Glo, duplicate (AID 807;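 active = viability increase at or above a cutoff of the median across tested compounds plus 3 SD, cut at about 8.5% in these data, passing the limit was not always enough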;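 note: compound pretreatment 18-22 h then 72 h combined with doxorubicin; 0% = doxorubicin alone and 100% = vehicle without doxorubicin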); conditions: H69AR viability with doxorubicin, CellTiter-Glo luminescence; at 10 µM; hits give high values
[4] = growth suppression of beta-catenin knockout HCT116, pilot screen, human colon tumor cells (AID 823;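 active = cell viability at or below a set limit in both duplicate runs, the limit being the all-compound median minus 4 SD, cut at about 23% in these data, passing the limit was not always enough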;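 note: 0% = wells killed by 20 µM Hyamine and 100% = untreated DMSO cell wells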); conditions: CellTiter-Glo, 60 h, at 10 µM, hits give low values
[5] = growth suppression of PTEN-deleted HCT116, pilot screen, cell-based, HCT116 clonal line, CellTiter-Glo (AID 824;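 active = viability at or below 27.92% in each of two runs, the all-compound median minus 4 SD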;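 note: 0% = 20 µM Hyamine control and 100% = vehicle cell control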); conditions: 60 h, at 10 µM, hits give low values
[6] = inhibitors of the yeast RAM network, pilot screen, dse1pr::URA3 reporter, 5-FOA selection (AID 869);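 note: 0% = DMSO wells with no growth and 100% = 10 µM 1-NA-PP1 with full growth; RAM network block rescues cells from 5-FOA so hits raise OD615 growth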; conditions: S. cerevisiae dse1pr::URA3 5-FOA growth, OD615, 2 d; at 10 µM; hits give high values; strain carries analog-sensitive mutant Cbk1 kinase
[7] = RAM signaling pathway blockade in yeast – S. cerevisiae, Pdr1DBD-CYC8 efflux-inhibited sensitized strain, primary screen (AID 1298;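 active = RAM network inhibition above 8.4% in each of two replicates, 3 SD over the compound average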;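 note: 0% = DMSO untreated cells without growth and 100% = 10 µM 1-NA-PP1 full growth; higher means more yeast growth rescued from 5-FOA killing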); conditions: S. cerevisiae cbk1-as DSE1-URA3 strain, 5-FOA growth OD615, 2 d; at 50 µM; hits give high values

CCCCOC(=O)c1ccc(NC(=O)CSCc2n[nH]c(=O)[nH]2)cc1
inactive: growth inhibition [1] -1.44% | growth inhibition [2] -3.24% | viability increase [3] 0.11% | viability [4] 98.3% | viability [5] 102% | inhibition [6] 0.475% | RAM network inhibition [7] 1.48%

COCCNC(=O)c1cc2c(=O)n(C)c3ccccc3c2n1C
inactive: growth inhibition [1] -11.1% | growth inhibition [2] -7.54% | viability increase [3] -4.57% | viability [4] 84.4% | viability [5] 84.4% | inhibition [6] 2.69% | RAM network inhibition [7] 0.36%

O=C(CCc1nc2ccccc2[nH]1)N1CCN(C(=O)c2ccco2)CC1
inactive: growth inhibition [1] -9.21% | growth inhibition [2] -5.44% | viability increase [3] -0.98% | viability [4] 101% | viability [5] 96.7% | inhibition [6] 0.87% | RAM network inhibition [7] 1.88%

O=C(NCc1ccco1)c1ccc2c(c1)N(Cc1ccccc1)C(=O)CS2=O (configuration not stated)
inactive: growth inhibition [1] -4.13% | growth inhibition [2] 3.41% | viability increase [3] 3.66% | viability [4] 97.8% | viability [5] 82.6% | inhibition [6] 0.885% | RAM network inhibition [7] 1.29%

COc1ccccc1N1CCN(C(CNS(=O)(=O)c2cccs2)c2cccnc2)CC1 (configuration not stated)
inactive: growth inhibition [1] -6.17% | growth inhibition [2] -25.5% | viability increase [3] -3.42% | viability [4] 87.8% | viability [5] 79.1% | inhibition [6] 1.8% | RAM network inhibition [7] 5.16%

CCCCn1c(=O)cc(N2CCOCC2)[nH]c1=O
inactive: growth inhibition [1] -16.3% | growth inhibition [2] -20.6% | viability increase [3] 0.83% | viability [4] 99.7% | viability [5] 94.3% | inhibition [6] 1.04% | RAM network inhibition [7] -0.95%

C=CCc1ccccc1OCC(O)CN1CCN(c2ccccc2OC)CC1 (configuration not stated)
inactive: growth inhibition [1] -21.5% | growth inhibition [2] -25% | viability increase [3] -4.59% | viability [4] 56.3% | viability [5] 63.5% | inhibition [6] 1.39% | RAM network inhibition [7] 4.75%

Cc1ccccc1-c1nc(CS(=O)CC(=O)NCCN2CCOCC2)c(C)o1 (configuration not stated)
inactive: growth inhibition [1] 0.43% | growth inhibition [2] 1.41% | viability increase [3] -1.4% | viability [4] 101% | viability [5] 91.2% | inhibition [6] 1.11% | RAM network inhibition [7] 9.97%

C=CCOC(=O)C1=C(C)NC(=O)NC1c1ccc(OC(=O)c2ccco2)c(OC)c1 (configuration not stated)
inactive: growth inhibition [1] -6.37% | growth inhibition [2] -18.3% | viability increase [3] -0.16% | viability [4] 93.6% | viability [5] 96.4% | inhibition [6] 0.145% | RAM network inhibition [7] 2.71%

COCc1cc(C)nc2sc3c(=O)n(Cc4ccco4)nnc3c12
inactive: growth inhibition [1] -8.08% | growth inhibition [2] -13.3% | viability increase [3] -1.93% | viability [4] 100% | viability [5] 90.7% | inhibition [6] 4.2% | RAM network inhibition [7] 4.8%

Cc1ccccc1C(=O)Nc1ccc2nc3n(c(=O)c2c1)CCC3
inactive: growth inhibition [1] -2.17% | growth inhibition [2] 0.31% | viability increase [3] 0.79% | viability [4] 106% | viability [5] 104% | inhibition [6] 0.085% | RAM network inhibition [7] 4.34%

O=C(O)c1c(F)c(F)c(F)c(F)c1-c1ccc(Cl)cc1
inactive: growth inhibition [1] -20% | growth inhibition [2] -19.6% | viability increase [3] -1.76% | viability [4] 98.9% | viability [5] 98.9% | inhibition [6] -0.105% | RAM network inhibition [7] 5.79%

Cc1cccc(NC(=O)Cn2cnc3sc(C)c(S(=O)(=O)N4CCC(C)CC4)c3c2=O)n1
inactive: growth inhibition [1] -9.9% | growth inhibition [2] -17.3% | viability increase [3] -1.12% | viability [4] 95.2% | viability [5] 99.1% | inhibition [6] 2.16% | RAM network inhibition [7] 9.71%

CC(=O)c1c(C)[nH]c(C(=O)Nc2cc(C)ccc2C)c1C
inactive: growth inhibition [1] 8.06% | growth inhibition [2] -8.57% | viability increase [3] -1.16% | viability [4] 98.5% | viability [5] 96.6% | inhibition [6] 2.14% | RAM network inhibition [7] 1.74%

O=C(CN1CC(c2ccccc2)CC1=O)Nc1ccc2c(c1)OCO2 (configuration not stated)
inactive: growth inhibition [1] -7.38% | growth inhibition [2] 0.29% | viability increase [3] -1.16% | viability [4] 98% | viability [5] 101% | inhibition [6] 0.205% | RAM network inhibition [7] 1.31%

COc1ccc(CC(NC(=O)c2ccccc2)C(=O)NCC(=O)O)cc1 (configuration not stated)
inactive: growth inhibition [1] -3.04% | growth inhibition [2] -2.91% | viability increase [3] -0.14% | viability [4] 95.2% | viability [5] 101% | inhibition [6] 1.44% | RAM network inhibition [7] -0.37%
